Data: ChEMBL document CHEMBL3046583, “Design, synthesis, and insecticidal activity of novel pyrazole derivatives containing α-hydroxymethyl-N-benzyl carboxamide, α-chloromethyl-N-benzyl carboxamide, and 4,5-dihydrooxazole moieties” (2012)
Active and inactive are the calls of the source. No cut-off for these calls is given here.

Experiments:
[1] = tested on: Helicoverpa armigera; assay: Stomach toxicity against third-instars Helicoverpa armigera assessed as larvicidal activity at 110 mg/kg at 25 +/- 1 degC after 3 days; assay type: functional
Method in brief: (§1)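 Diet-incorporation assay on third-instar larvae. Samples dissolved in acetone to the desired final concentrations; 3 mL of test solution mixed evenly into about 27 g of prepared feed, then dispensed into 24-well plates. Run in triplicate at 25 ± 1 °C. Dead/alive scoring 3 days after treatment; mortality corrected by Abbott's formula on a 0–100 scale.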

[2] = tested on: Helicoverpa armigera; assay: Stomach toxicity against third-instars Helicoverpa armigera assessed as larvicidal activity at 55 mg/kg at 25 +/- 1 degC after 3 days; assay type: functional; method in brief: as §1
[3] = tested on: Helicoverpa armigera; assay: Stomach toxicity against third-instars Helicoverpa armigera assessed as larvicidal activity at 22 mg/kg at 25 +/- 1 degC after 3 days; assay type: functional; method in brief: as §1
[4] = tested on: Helicoverpa armigera; assay: Stomach toxicity against third-instars Helicoverpa armigera assessed as larvicidal activity at 11 mg/kg at 25 +/- 1 degC after 3 days; assay type: functional; method in brief: as §1
[5] = tested on: Helicoverpa armigera; assay: Stomach toxicity against third-instars Helicoverpa armigera assessed as larvicidal activity at 5.5 mg/kg at 25 +/- 1 degC after 3 days; assay type: functional; method in brief: as §1
[6] = tested on: Plutella xylostella; assay: Stomach toxicity against Plutella xylostella (diamondback moth) assessed as larvicidal activity at 600 mg/kg by leaf dip method; assay type: functional
[7] = tested on: Plutella xylostella; assay: Stomach toxicity against Plutella xylostella (diamondback moth) assessed as larvicidal activity at 200 mg/kg by leaf dip method; assay type: functional
[8] = tested on: Helicoverpa armigera; assay: Stomach toxicity against third-instars Helicoverpa armigera assessed as larvicidal activity at 25 +/- 1 degC after 3 days; assay type: functional; method in brief: as §1
[9] = tested on: Tetranychus cinnabarinus; assay: Acaricidal activity against Tetranychus cinnabarinus (carmine spider mite) eggs at 600 mg/kg by leaf dip method; assay type: functional, Egg
[10] = tested on: Tetranychus cinnabarinus; assay: Acaricidal activity against Tetranychus cinnabarinus (carmine spider mite) eggs at 200 mg/kg by leaf dip method; assay type: functional, Egg
[11] = tested on: Tetranychus cinnabarinus; assay: Acaricidal activity against Tetranychus cinnabarinus (carmine spider mite) adults at 600 mg/kg by leaf dip method; assay type: functional
[12] = tested on: Tetranychus cinnabarinus; assay: Acaricidal activity against Tetranychus cinnabarinus (carmine spider mite) adults at 200 mg/kg by leaf dip method; assay type: functional
[13] = tested on: Tetranychus cinnabarinus; assay: Acaricidal activity against Tetranychus cinnabarinus (carmine spider mite) larvae at 600 mg/kg by leaf dip method; assay type: functional
[14] = tested on: Tetranychus cinnabarinus; assay: Acaricidal activity against Tetranychus cinnabarinus (carmine spider mite) larvae at 200 mg/kg by leaf dip method; assay type: functional
[15] = tested on: Aphis craccivora; assay: Larvicidal activity against Aphis craccivora (cowpea aphid) at 600 mg/kg by leaf dip method; assay type: functional
[16] = tested on: Aphis craccivora; assay: Larvicidal activity against Aphis craccivora (cowpea aphid) at 200 mg/kg by leaf dip method; assay type: functional
[17] = tested on: Culex pipiens pallens; assay: Larvicidal activity against Culex pipiens pallens (mosquito) at 5 mg/kg; assay type: functional
[18] = tested on: Culex pipiens pallens; assay: Larvicidal activity against Culex pipiens pallens (mosquito) at 2 mg/kg; assay type: functional
[19] = tested on: Culex pipiens pallens; assay: Larvicidal activity against Culex pipiens pallens (mosquito) at 1 mg/kg; assay type: functional
[20] = tested on: Culex pipiens pallens; assay: Larvicidal activity against Culex pipiens pallens (mosquito) at 0.5 mg/kg; assay type: functional
[21] = tested on: Plutella xylostella; assay: Antifeedant activity against Plutella xylostella (diamondback moth) at 200 to 600 mg/kg by leaf dip method; assay type: functional, organism-based

| Compound | Activity [1] [%] | Activity [2] [%] | Activity [3] [%] | Activity [4] [%] | Activity [5] [%] | Activity [6] [%] | Activity [7] [%] | Activity [9] [%] | Activity [10] [%] | Activity [11] [%] | Activity [12] [%] | Activity [13] [%] | Activity [14] [%] | Activity [15] [%] | Activity [16] [%] | Activity [17] [%] | Activity [18] [%] | Activity [19] [%] | Activity [20] [%] | Activity [21] | further results |
| --- | --- | --- | --- | --- | --- | --- | --- | --- | --- | --- | --- | --- | --- | --- | --- | --- | --- | --- | --- | --- | --- |
| CCc1cc(C(=O)NC(CCl)c2ccc(C(C)(C)C)cc2)n(C)n1 (centres undefined) | 100 | 100 | 100 | 90 | 60 | 30 | 15 | 80 | 40 | 30 | 0 | 20 | 0 | 80 | 65 | 60 | 0 |  |  |  | LC50 [8]: 3.33 mg/kg |
| CCc1nn(C)c(C(=O)NC(CO)c2ccc(Oc3ccccc3)cc2)c1Cl (centres undefined) | 100 | 100 | 70 | 40 | 0 | 60 | 20 | 15 | 0 | 0 |  | 30 | 0 | 100 | 50 | 100 | 100 | 40 | 0 |  |  |
| CCc1nn(C)c(C2=NC(c3ccc(Cl)cc3)CO2)c1Cl (centres undefined) | 100 | 100 | 100 | 90 | 60 | 0 |  | 40 | 0 | 10 | 0 | 20 | 0 | 60 | 35 | 100 | 50 | 0 |  |  |  |
| CCc1nn(C)c(C(=O)NC(CCl)c2ccc(Cl)cc2)c1Cl (centres undefined) | 100 | 100 | 100 | 70 | 40 | 70 | 60 | 10 | 0 | 0 |  | 0 |  | 80 | 50 | 100 | 100 | 50 | 0 | Active |  |
| CCc1nn(C)c(C(=O)NC(CCl)c2ccc(Oc3ccccc3)cc2)c1Cl (centres undefined) | 100 | 100 | 100 | 80 | 40 | 90 | 60 | 20 | 0 | 0 |  | 30 | 20 | 100 | 80 | 100 | 100 | 60 | 0 | Active |  |
| CCCCCOc1ccc(C2COC(c3c(Cl)c(CC)nn3C)=N2)cc1 (centres undefined) | 100 | 100 | 100 | 80 | 30 | 70 | 30 | 40 | 20 | 20 | 15 | 15 | 0 | 100 | 90 | 100 | 50 | 0 |  | Active |  |
| CCc1nn(C)c(C2=NC(c3ccc(C(C)(C)C)cc3)CO2)c1Cl (centres undefined) | 100 | 100 | 100 | 70 | 40 | 50 | 30 | 20 | 0 | 30 | 10 | 45 | 30 | 90 | 50 | 100 | 100 | 50 | 0 |  |  |
| CCc1nn(C)c(C(=O)NC(CCl)c2ccc(C(C)(C)C)cc2)c1Cl (centres undefined) | 100 | 100 | 100 | 20 | 0 | 90 | 30 | 34 | 30 | 0 |  | 30 | 0 | 100 | 100 | 100 | 100 | 40 | 0 |  |  |
| CCc1nn(C)c(C(=O)NCc2ccc(Oc3ccc(C)cc3)cc2)c1Cl [TOLFENPYRAD] | 100 | 100 | 100 | 100 | 70 | 100 | 100 |  |  |  |  |  |  |  |  |  |  |  |  |  | LC50 [8]: 2.47 mg/kg |
| CCc1cc(C2=NC(c3ccc(C(C)(C)C)cc3)CO2)n(C)n1 (centres undefined) | 100 | 100 | 40 | 0 |  | 60 | 45 | 100 | 95 | 100 | 95 | 90 | 80 | 98 | 90 | 100 | 60 | 0 |  | Active |  |
| CCCCCOc1ccc(C(CCl)NC(=O)c2c(Cl)c(CC)nn2C)cc1 (centres undefined) | 100 | 100 | 100 | 60 | 10 | 90 | 45 | 40 | 0 | 0 |  | 30 | 0 | 100 | 45 | 100 | 70 | 0 |  |  |  |
